Data set [1] has as its target Stromelysin-1 (Homo sapiens, UniProt P08254). The data set can be described thus: Inhibitory activity against Matrix metalloprotease-3. In short, it runs like this:
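Enzyme and DMSO inhibitor were preincubated 30 min at room temperature in 50 mM Tris-Cl/10 mM CaCl2/0.2 M NaCl/0.02% NaN3/0.05% Brij-35, pH 7.5. Substrate MOAc-Arg-Pro-Lys-Pro-Val-Glu-Nva-Trp-Arg-Lys(Dnp)NH2 (added as 25 μM solution) then reacted 90 min.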

A short description of data set [2]: Maximum plasma concentration (Cmax) after p.o. administration of 200 mg/kg in mice. The arrangement: dose 200 mg/kg, route oral. Conditions: mouse, po. It counts as ADME, organism-based. In short, it runs like this: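 Single 200 mg/kg oral dose in mice, given in 0.5% methyl cellulose. Blood drawn at various time points. Plasma drug extracted with CH3CN and quantified by reverse-phase C18 HPLC using a CH3CN gradient with 0.1% TFA. Peak plasma level taken as Cmax.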

Data set [3] deals with T1, Interstitial collagenase (Homo sapiens, UniProt P03956).
T1 sequence (P03956 whole entry): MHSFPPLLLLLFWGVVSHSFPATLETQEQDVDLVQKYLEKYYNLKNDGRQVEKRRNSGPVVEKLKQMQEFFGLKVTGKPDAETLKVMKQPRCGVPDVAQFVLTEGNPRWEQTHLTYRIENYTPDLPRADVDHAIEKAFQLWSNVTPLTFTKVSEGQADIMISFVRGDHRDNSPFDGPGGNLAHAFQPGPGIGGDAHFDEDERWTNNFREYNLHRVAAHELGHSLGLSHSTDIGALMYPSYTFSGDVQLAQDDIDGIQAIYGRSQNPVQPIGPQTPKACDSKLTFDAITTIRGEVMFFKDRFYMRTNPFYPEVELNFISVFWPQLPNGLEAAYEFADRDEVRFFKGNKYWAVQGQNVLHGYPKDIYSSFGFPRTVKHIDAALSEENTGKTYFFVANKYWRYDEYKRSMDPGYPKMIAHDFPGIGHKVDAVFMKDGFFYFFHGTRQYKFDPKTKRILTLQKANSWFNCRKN
The data set can be described thus: Inhibitory activity against Matrix metalloprotease-1. In short, it runs like this: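 Commercial enzyme diluted in Tris/CaCl2/NaCl/Brij-35 buffer. Enzyme (about 0.2 unit/mL) and DMSO inhibitor were preincubated 30 min at room temperature with ABD-F (added as 2 mM) in 25 mM HEPES-NaOH/5 mM CaCl2, pH 7.0. Thiopeptide substrate Ac-Pro-Leu-Gly-SCH(CH2CH(CH3)2)CO-Leu-Gly-OEt (1.25 mM stock) was then added for 3 h at 37 °C. Reaction quenched with 3% acetic acid. Fluorescence read at ex 360/em 530 nm.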

For data set [4], the target named is 72 kDa type IV collagenase (Homo sapiens, UniProt P08253). The data set can be described thus: Inhibitory activity against human gelatinase A (matrix metalloprotease-2 MMP2).
For data set [5], the target named is T2, Matrilysin (Homo sapiens, UniProt P09237).
T2 sequence (P09237 whole entry): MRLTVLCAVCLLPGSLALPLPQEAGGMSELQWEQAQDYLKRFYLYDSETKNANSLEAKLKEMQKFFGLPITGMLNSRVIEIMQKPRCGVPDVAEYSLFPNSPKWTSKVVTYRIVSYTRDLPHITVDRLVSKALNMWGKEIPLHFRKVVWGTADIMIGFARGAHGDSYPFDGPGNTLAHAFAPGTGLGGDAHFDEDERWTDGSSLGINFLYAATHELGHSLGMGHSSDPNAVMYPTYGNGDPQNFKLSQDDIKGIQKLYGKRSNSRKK
Put plainly: Inhibitory activity against Matrix metalloprotease-7.

In data set [6] the target is T3, Neprilysin (Rattus norvegicus, UniProt P07861).
T3 sequence (P07861 whole entry): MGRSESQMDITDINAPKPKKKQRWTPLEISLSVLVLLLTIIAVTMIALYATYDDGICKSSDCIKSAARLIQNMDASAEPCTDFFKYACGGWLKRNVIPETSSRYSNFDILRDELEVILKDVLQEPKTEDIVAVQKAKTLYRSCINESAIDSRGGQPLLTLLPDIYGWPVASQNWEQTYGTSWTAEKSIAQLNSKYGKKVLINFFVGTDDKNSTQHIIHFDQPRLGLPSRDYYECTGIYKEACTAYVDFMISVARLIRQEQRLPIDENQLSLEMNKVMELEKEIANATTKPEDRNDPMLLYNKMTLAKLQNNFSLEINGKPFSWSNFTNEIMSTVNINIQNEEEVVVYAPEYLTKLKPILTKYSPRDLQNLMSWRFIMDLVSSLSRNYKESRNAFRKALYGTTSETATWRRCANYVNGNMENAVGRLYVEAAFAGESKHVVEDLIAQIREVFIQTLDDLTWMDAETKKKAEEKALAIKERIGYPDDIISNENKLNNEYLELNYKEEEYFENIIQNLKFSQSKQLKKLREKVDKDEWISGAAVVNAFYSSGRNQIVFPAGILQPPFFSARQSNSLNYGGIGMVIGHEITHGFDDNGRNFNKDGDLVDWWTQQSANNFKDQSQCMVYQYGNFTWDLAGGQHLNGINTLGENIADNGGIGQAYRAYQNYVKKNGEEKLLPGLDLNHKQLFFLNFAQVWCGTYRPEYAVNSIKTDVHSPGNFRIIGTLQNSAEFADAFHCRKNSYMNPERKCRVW
The data set can be described thus: Inhibitory activity against neutral endopeptidase (NEP).

For data set [7], the target named is T4, Endothelin-converting enzyme 1 (Homo sapiens, UniProt P42892).
T4 sequence (P42892 whole entry): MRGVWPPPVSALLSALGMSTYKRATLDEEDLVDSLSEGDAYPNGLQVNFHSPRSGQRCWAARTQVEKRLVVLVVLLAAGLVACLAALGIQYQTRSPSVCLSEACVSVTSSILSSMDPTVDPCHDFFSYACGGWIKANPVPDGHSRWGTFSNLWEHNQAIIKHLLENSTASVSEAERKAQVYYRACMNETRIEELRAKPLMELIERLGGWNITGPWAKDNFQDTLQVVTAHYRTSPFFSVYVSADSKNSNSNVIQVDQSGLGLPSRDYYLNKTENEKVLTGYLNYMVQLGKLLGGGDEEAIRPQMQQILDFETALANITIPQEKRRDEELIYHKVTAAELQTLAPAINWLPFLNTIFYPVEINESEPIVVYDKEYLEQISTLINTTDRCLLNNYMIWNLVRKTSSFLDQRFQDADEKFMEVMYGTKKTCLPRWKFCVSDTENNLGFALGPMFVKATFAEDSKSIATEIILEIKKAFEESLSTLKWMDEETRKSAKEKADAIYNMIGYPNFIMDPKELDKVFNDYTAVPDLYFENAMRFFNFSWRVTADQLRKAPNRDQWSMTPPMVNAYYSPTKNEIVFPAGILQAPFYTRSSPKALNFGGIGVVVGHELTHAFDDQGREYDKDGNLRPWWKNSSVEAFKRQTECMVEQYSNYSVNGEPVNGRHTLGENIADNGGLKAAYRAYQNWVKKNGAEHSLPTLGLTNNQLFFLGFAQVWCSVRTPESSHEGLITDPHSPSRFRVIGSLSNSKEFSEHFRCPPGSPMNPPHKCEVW
The data set can be described thus: Inhibitory activity against endothelin converting enzyme (ECE).

Data set [8] concerns the target Angiotensin-converting enzyme (Homo sapiens, UniProt P12821). Put plainly: Inhibitory activity against Angiotensin I converting enzyme.
Data set [9] has as its target T4, Endothelin-converting enzyme 1. The data set can be described thus: Inhibitory activity against Endothelin-converting enzyme (ECE).
The target of data set [10] is Matrix metalloproteinase-9 (Homo sapiens, UniProt P14780). The data set can be described thus: Inhibitory activity against human gelatinase B (Matrix metalloprotease-9).

This note sets out measurements from ChEMBL document CHEMBL1131478 (J Med Chem, 1998).

pIC50: −log10 of the molar value.

Chain of 72 kDa type IV collagenase (P08253 whole entry): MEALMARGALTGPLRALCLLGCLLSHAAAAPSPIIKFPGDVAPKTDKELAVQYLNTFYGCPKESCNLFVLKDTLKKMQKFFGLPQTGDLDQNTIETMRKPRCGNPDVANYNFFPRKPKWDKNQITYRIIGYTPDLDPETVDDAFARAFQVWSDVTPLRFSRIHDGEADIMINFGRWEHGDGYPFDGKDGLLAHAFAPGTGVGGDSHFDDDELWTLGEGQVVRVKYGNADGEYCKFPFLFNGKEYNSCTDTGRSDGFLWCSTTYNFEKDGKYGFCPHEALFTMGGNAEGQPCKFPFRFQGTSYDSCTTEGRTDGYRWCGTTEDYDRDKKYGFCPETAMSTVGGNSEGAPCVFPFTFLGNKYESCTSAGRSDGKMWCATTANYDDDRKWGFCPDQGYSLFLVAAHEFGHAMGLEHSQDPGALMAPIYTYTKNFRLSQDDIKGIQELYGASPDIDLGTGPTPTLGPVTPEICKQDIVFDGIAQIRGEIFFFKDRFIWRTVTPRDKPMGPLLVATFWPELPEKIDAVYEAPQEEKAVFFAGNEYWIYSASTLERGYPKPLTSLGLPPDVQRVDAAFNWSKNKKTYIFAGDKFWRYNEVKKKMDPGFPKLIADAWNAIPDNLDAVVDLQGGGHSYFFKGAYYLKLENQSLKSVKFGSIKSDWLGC
Chain of Angiotensin-converting enzyme (P12821 whole entry): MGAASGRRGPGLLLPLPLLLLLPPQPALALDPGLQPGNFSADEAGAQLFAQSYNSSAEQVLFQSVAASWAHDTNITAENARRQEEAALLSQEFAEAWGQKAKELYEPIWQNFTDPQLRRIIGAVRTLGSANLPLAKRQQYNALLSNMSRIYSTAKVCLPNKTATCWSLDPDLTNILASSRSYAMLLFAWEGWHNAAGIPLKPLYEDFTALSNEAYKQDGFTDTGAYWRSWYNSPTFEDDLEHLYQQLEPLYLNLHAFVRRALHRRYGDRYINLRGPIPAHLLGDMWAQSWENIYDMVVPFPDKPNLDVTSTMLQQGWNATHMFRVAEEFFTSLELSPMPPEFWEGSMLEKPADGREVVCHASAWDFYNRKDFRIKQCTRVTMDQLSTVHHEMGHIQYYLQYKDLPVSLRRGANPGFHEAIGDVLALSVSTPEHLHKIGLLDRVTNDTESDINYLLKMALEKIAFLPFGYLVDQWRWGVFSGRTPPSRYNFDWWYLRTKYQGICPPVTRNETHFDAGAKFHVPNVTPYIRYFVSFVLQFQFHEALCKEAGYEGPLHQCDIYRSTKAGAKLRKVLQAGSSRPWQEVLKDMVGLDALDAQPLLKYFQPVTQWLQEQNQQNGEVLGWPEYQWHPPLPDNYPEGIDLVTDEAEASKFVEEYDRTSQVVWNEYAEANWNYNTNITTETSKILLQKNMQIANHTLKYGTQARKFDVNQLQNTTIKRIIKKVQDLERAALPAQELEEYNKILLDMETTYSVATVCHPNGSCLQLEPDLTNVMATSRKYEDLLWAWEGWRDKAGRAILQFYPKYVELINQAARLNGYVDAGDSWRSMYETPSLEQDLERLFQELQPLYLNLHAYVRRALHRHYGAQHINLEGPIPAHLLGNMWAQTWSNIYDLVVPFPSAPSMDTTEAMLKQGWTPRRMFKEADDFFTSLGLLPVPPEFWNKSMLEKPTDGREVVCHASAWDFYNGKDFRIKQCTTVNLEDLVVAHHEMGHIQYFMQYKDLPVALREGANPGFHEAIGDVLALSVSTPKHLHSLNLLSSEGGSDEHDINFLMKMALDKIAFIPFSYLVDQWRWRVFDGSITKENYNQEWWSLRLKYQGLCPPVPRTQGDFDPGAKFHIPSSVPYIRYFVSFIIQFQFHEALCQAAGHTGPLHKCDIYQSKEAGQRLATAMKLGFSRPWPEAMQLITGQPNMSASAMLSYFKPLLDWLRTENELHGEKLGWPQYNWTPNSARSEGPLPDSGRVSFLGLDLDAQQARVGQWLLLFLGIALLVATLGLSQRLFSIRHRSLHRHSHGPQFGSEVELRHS
Chain of Stromelysin-1 (P08254 whole entry): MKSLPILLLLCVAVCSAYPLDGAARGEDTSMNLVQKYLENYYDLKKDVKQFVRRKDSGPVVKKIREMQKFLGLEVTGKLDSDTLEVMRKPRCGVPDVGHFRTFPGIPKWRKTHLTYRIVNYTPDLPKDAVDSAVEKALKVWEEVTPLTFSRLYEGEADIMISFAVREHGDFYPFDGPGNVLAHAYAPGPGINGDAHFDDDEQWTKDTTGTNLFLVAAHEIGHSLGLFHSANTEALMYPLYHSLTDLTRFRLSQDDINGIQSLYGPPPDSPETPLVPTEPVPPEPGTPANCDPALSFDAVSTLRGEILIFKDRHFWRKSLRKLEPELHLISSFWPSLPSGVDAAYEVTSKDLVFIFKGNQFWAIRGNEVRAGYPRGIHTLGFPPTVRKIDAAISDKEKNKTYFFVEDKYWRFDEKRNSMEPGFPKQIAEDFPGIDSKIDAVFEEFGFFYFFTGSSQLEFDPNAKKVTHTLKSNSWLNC
Chain of Matrix metalloproteinase-9 (P14780 whole entry): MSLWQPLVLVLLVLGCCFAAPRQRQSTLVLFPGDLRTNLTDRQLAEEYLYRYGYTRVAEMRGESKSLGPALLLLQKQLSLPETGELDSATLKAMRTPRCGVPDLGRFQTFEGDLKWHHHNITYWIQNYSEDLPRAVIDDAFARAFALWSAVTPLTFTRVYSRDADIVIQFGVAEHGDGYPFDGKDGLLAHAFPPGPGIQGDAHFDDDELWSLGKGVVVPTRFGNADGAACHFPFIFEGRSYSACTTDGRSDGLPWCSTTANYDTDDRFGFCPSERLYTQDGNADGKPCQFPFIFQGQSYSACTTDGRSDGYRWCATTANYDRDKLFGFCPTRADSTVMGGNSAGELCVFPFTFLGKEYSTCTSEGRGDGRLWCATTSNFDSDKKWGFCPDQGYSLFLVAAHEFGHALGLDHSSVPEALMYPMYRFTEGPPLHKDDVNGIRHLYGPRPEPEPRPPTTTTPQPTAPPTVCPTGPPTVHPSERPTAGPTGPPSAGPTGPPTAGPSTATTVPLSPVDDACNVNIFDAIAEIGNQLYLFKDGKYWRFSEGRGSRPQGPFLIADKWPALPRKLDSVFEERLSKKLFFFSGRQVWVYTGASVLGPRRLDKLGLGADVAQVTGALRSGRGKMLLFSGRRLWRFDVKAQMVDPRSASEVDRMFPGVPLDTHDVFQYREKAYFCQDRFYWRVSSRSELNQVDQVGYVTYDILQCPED

Take `O=C(Nc1ccc(S(=O)(=O)N[C@H](Cc2c[nH]c3ccccc23)C(=O)O)cc1)c1ccc(Br)cc1`: the pIC50 – broadly, −log10 of the IC50, conventionally taken in molar units – in [1] is below 6.00; in data set [3], below 6.00; in data set [4] it was 8.59; in data set [5] it was below 6.00; in data set [6], below 6.00; in [7], below 6.00. Besides, in [8], the pIC50 is below 6.00. Also, the concentration in data set [2] peaked (Cmax) at 0.2 µM.

Take `CSc1ccc(-n2nnc(-c3ccc(S(=O)(=O)N[C@@H](C(=O)O)C(C)C)cc3)n2)cc1`: the negative-log IC50 (pIC50) in data set [1] was below 6.00; in data set [3], below 6.00; in [4] it was 7.89; in data set [5], below 6.00; in data set [6], below 6.00; in data set [7], below 6.00. The compound also showed a pIC50 in [8] below 6.00. Moreover, the maximum concentration (Cmax) – broadly, the maximum level reached in the sampled fluid or tissue – in data set [2] stood at 47.7 µM.

In the case of `O=C(O)[C@@H](Cc1c[nH]c2ccccc12)NS(=O)(=O)c1ccc(-c2nnn(-c3ccccc3)n2)cc1`, the negative logarithm of the IC50 (pIC50) in data set [1] is below 6.00; in [3], below 6.00; in [9], below 6.00; in data set [4], 7.72; in data set [5] it was below 6.00; in data set [10], 7.49. Besides, the pIC50 in [6] and in data set [8] was below 6.00 each time.

Take `Cc1ccc(C#Cc2ccc(S(=O)(=O)N[C@H](Cc3c[nH]c4ccccc34)C(=O)O)s2)cc1` [S-3304]: the pIC50 is below 6.00 in [1]; below 6.00 in [3]; below 6.00 in data set [5]; 7.64 in data set [10]; below 6.00 in [6]; below 6.00 in data set [7]. Further, in [8], the negative logarithm of the IC50 (pIC50) was below 6.00. The compound further yielded a Cmax in data set [2] of 204 µM.

As to `CSc1ccc(-c2ccc(S(=O)(=O)N[C@@H](C(=O)O)C(C)C)cc2)cc1`, the pIC50 in data set [1] is below 6.00; in data set [3] it was below 6.00; in [4], 7.64; in data set [5] it was below 6.00; in data set [10], 7.40; in data set [6], below 6.00. For the same compound, the negative logarithm of the IC50 (pIC50) in data set [7] and in [8] was below 6.00 throughout. Besides, in data set [2], the highest level (Cmax) was 189 µM.

`Cc1ccc(-c2ccc(S(=O)(=O)N[C@H](Cc3c[nH]c4ccccc34)C(=O)O)s2)cc1`: the pIC50 in data set [1] was below 6.00; in data set [3], below 6.00; in data set [9], below 6.00; in data set [4], 8.00; in [5] it was below 6.00; in data set [10], 7.21. For the same compound, the pIC50 in data set [6] and in data set [8] was below 6.00 each time. This compound also had a Cmax in data set [2] of 252 µM.
